In the library only some 3.5% were active in any assay of this set; here they are far more common.
MrgX1 PAM: positive allosteric modulators of MrgX1, primary screen, HEK293 cells, Fluo-4 calcium flux. FDSS; hits give high values. B-score at 10 µM. hit rate 0.63% among 310,000. Mas-related G-protein coupled receptor member X1 (Homo sapiens), Q96LB2;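 active means plate-corrected calcium response at least 3 library SD above typical, normal starting fluorescence, not activating the receptor alone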;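 further: compound read alongside a low EC10 to EC30 dose of BAM8-22 agonist; peak minus trough fluorescence over baseline measured at the second addition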
Target sequence (Q96LB2 whole entry, looked up): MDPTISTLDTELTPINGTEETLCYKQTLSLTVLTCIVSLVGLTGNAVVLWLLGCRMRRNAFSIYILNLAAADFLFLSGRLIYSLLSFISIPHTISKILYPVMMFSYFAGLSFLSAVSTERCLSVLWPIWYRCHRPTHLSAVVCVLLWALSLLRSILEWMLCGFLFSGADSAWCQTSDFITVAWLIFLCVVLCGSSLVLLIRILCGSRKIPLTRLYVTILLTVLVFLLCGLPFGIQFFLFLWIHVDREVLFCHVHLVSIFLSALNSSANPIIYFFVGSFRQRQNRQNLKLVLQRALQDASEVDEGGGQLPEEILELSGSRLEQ
RGS4 inh: RGS4 inhibitors, primary screen, cell-based, HEK293 M3R inducible RGS4, calcium flux | B-score at 10 µM | Regulator of G-protein signaling 4 (Homo sapiens), P49798 | Fluo-4 calcium flux; hits give high values; triggered by carbachol at its EC20 | hit rate 0.45% among 310,000;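 active means B-score, a plate-corrected calcium signal, over three deviations above library mean, with baseline fluorescence within five deviations of library mean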;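 further: RGS4 expression induced by doxycycline in cells with stable M3 receptor; B-score is computed from the integrated fluorescence ratio over baseline after carbachol; higher B-score means a larger calcium signal and so more RGS4 inhibition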
Target sequence (P49798 whole entry, looked up): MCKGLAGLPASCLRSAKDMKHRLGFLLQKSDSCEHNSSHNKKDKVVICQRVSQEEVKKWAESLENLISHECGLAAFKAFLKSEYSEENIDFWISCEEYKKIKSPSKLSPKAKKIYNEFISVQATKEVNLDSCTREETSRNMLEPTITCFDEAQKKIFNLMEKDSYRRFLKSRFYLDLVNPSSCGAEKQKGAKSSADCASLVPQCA
MrgX1 antag: antagonists of human MrgX1 receptor, primary screen, HEK293 cells, Fluo-4 calcium flux | Mas-related G-protein coupled receptor member X1 (Homo sapiens), Q96LB2 | hit rate 1.3% among 310,000 | BAM8-22 antagonism; hits give low values | AID 588676, 2011 | B-score at 10 µM;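 active means calcium-response B-score plate-corrected more than 3 library SD below zero, starting fluorescence within 5 deviations, no agonist response on first addition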;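 further: peak minus trough fluorescence over baseline after final BAM8-22 challenge near maximal dose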
MrgX1 agonist: agonists of human MrgX1 receptor, primary screen, HEK293 cells, Fluo-4 calcium flux | Mas-related G-protein coupled receptor member X1 (Homo sapiens), Q96LB2 | Fluo-4 calcium fluorescence, agonist mode; hits give high values | hit rate 0.44% among 310,000 | B-score at 10 µM | AID 588627, 2011;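 active means calcium response B-score plate-corrected fluorescence ratio at least 3 library SD, with starting fluorescence B-score inside 5 SD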
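System: HEK293 cells stably expressing human MrgX1 receptor; Dosing: test compound in the initial addition of three; Schedule: overnight plating, then 30 min 37 °C plus 30 min room-temperature dye loading; Detection: kinetic calcium dye fluorescence, Fluo-4 NW; Controls: per-plate positive and negative controls for Z′ factor.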
RGS4 pot: RGS4 potentiators or activators, primary screen, cell-based, HEK293 M3R inducible RGS4, calcium flux; carbachol calcium flux Fluo4; hits give low values; hit rate 0.92% among 310,000; AID 463111, 2010; B-score at 10 µM;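 active means B-score of the integrated calcium signal more than 4 SD below the library mean, with starting fluorescence not abnormally high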;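 further: negative B-score means reduced calcium response which marks RGS4 activation or potentiation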
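Assay system: Inducible-RGS4 HEK293 cells carrying M3 receptor | Schedule: Compound preincubation 20 min at room temperature before agonist | Signal: Kinetic calcium fluorescence imaging with Fluo4-AM dye, 2 µM | Read-out basis: B score from integrated fluorescence ratio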
RGS4 inh valid: enhanced carbachol calcium response, M3R/RGS4 cells, RGS4 inhibitor project, cell-based, validation screen, HEK293 M3R/RGS4, calcium flux. carbachol calcium Fluo-4 fluorescence; carbachol added at its EC20; 0 = buffer wells, 100 = carbachol control. calcium response, % at 10 µM. shares compounds with RGS4 inh. hit rate 65% among 1,700;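 active means duplicate-averaged calcium response above the buffer-only control mean plus 5 SD of those controls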;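 further: integrated fluorescence ratio F max minus min over baseline F0; higher response in RGS4-induced cells means RGS4 inhibition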
RGS4 uninduced: carbachol calcium response in non-induced M3R cells, confirmation, counter-screen for RGS4 inhibitor project, cell-based, HEK293 M3R; shares compounds with RGS4 inh; carbachol calcium Fluo-4; submaximal (EC20) carbachol stimulus; buffer wells 0%, carbachol control wells 100%; activity (percent), % at 10 µM; hit rate 20% among 1,900; AID 493000, 2010; call rule not given here;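 further: RGS4 induction absent so cells express M3R without RGS4; higher means more calcium signal and flags a non-specific hit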
RGS4 inh ctr2: signal in non-induced cells without carbachol, RGS4 inhibitor counter-screen | shares compounds with RGS4 inh | HEK293 M3R/RGS4 non-induced, Fluo-4 calcium, no carbachol; normalised: buffer wells 0%, carbachol wells 100% | calcium response (agonist-mode artifact), % at 10 µM | hit rate 22% among 1,900 | AID 493001;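 active means duplicate-averaged calcium rise in uninduced cells above buffer wells' mean plus 5 SD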
Active calls of the source: *; i = inactive; . = no result given.

SMILES	MrgX1 PAM	RGS4 inh	MrgX1 antag	MrgX1 agonist	RGS4 pot	RGS4 inh valid	RGS4 uninduced	RGS4 inh ctr2
Cc1cccc(N=C2NC(=O)/C(=C/c3cccnc3)S2)c1C	i	i	i	i	i	.	.	.
COc1ccc(Cc2nnc(SCC(=O)NC3(C#N)CCCCC3)n2N)cc1	i	i	i	i	i	.	.	.
Cc1ccc(SCc2[nH]nc3c2C2(C(=O)Nc4ccc([N+](=O)[O-])cc42)C(C#N)=C(N)O3)cc1 (stereo not given)	i	6.1*	i	i	i	i	i	i
CC(=O)CC1(O)C(=O)Nc2ccccc21 (stereo not given)	i	i	i	i	i	.	.	.
COc1cccc(NC(=O)C2CCN(C(=O)NC3CCCCC3)CC2)c1	i	i	i	i	i	.	.	.
CCOC(=O)c1cnc(-n2nc(C)cc2C)nc1Nc1ccc(OC)cc1	i	i	i	i	i	.	.	.
COc1ccc(C(CCN(Cc2ccc(OC)c(OC)c2)C(C)=O)C(C)C)cc1 (stereo not given)	i	i	i	i	i	.	.	.
Cc1ccc(C(=O)/C=C/C(=O)c2ccc(C)cc2)cc1	i	i	i	i	i	.	i	i
Cc1ccc(-c2csc(NC(=O)CSc3nc(C)cc(=O)[nH]3)n2)cc1	i	13*	i	i	i	12%*	i	i
CCO[C@H]1OC(C(=O)N2CCN(Cc3ccccc3)CC2)=C[C@@H](c2coc3ccccc3c2=O)[C@@H]1CCCO	i	i	i	i	i	.	.	.
COc1ccc(C(=O)c2sc(Nc3ccccc3)nc2N)cc1	i	i	i	i	i	i	i	i
CSc1nc(N(C)CCO)c2sc3nc(-c4ccco4)c4c(c3c2n1)CCC4	i	4.9*	i	i	i	i	i	10%*
O=C(O)CSCC(=O)N1N=C2/C(=C/c3ccccc3)CCCC2C1c1ccccc1 (stereo not given)	i	i	i	i	i	.	.	.
CNC(=S)N1CCN(C(=O)C2CCCO2)CC1 (stereo not given)	i	4.7*	i	i	i	i	i	i
O=C(O)CN1C(=O)/C(=C\C(Br)=C\c2ccccc2)SC1=S	i	12*	i	i	i	54%*	i	i
Cc1cccc(C2N=C(N)Nc3nc4ccccc4n32)c1 (stereo not given)	i	i	i	i	i	.	.	.
COc1ccc(OC)c(S(=O)(=O)N2CCCC(C(=O)N3CCCC3)C2)c1 (stereo not given)	i	i	i	i	i	i	i	i
CCCOc1ccc(N2C(=O)CC(S/C(N)=N/N=C(\C)c3cccs3)C2=O)cc1 (stereo not given)	i	i	i	i	i	.	i	i
COc1ccc(/C=C(\NC(=O)c2ccccc2)C(=O)NCc2cccnc2)cc1	i	i	i	i	i	i	i	i
CC(=O)Nc1cccc(NC(=S)Nc2cccc(Cl)c2C)c1	i	i	i	i	i	.	.	.
O=C(NCc1ccc(Cl)cc1)C1CCCCN1S(=O)(=O)c1ccccc1 (stereo not given)	i	i	i	i	i	.	.	.
Cc1c(Cl)ccc2sc(NC(=O)C3CC3)nc12	i	6.2*	i	i	i	8.0%*	i	i
Cc1ccc(S(=O)(=O)/N=C(\Sc2ccccc2)c2ccccc2)cc1	i	22*	i	i	i	22%*	i	26%*
Cc1cc(C(=O)Nc2sc(C)c(C)c2C#N)c(C)o1	i	7.5*	i	i	i	12%*	i	10%*
Cc1cc(NC(=O)CCC(=O)N(Cc2cccs2)C(C)(C)C(=O)NC2CCCCC2)no1	i	i	i	i	i	.	.	.
SMILES	MrgX1 PAM	RGS4 inh	MrgX1 antag	MrgX1 agonist	RGS4 pot	RGS4 inh valid	RGS4 uninduced	RGS4 inh ctr2
O=C(CSc1nnc(NC(=O)c2ccco2)s1)Nc1ccc2c(c1)OCCO2	i	i	i	i	i	.	.	.
C/C(CCc1oc2c(Br)cc(Br)cc2c1-c1ccc(C)o1)=N\O	i	11*	i	i	i	i	i	i
CCOC(=O)c1c(-c2ccc(C)o2)csc1NC(=O)CSc1nncs1	i	13*	i	i	i	11%*	i	i
COC(=O)c1ccccc1NC(=S)NC(=O)c1ccccc1	i	i	i	i	i	.	.	.
Cc1ccccc1S(=O)(=O)NCC1CCCO1 (stereo not given)	i	i	i	i	i	.	.	.
CCOc1ccc(-n2c(SCC(N)=O)nc3c(c2=O)SCC3)cc1	i	i	i	i	i	.	.	.
CCCN1C(=O)/C(=C/c2nc3ccccc3c(=O)[nH]2)c2cc(C)ccc21	i	9.5*	i	i	i	26%*	58%*	i
O=C(O)c1ccc2c(c1)C(=O)N(c1cccc(C(=O)/C=C/c3ccccc3)c1)C2=O	i	15*	i	i	i	68%*	i	i
Cc1ccccc1-n1c(SCC(=O)N/N=C/c2sccc2C)nc2ccccc2c1=O	i	5.5*	i	i	i	i	i	i
CC(C)(C)C1CCc2c(sc(NC(=O)C3CC=CCC3C(=O)O)c2C#N)C1 (stereo not given)	i	i	i	i	i	.	.	.
O=c1cc(N2CCCCC2)c(-c2ccccc2)nn1Cc1cccc(Cl)c1	i	i	i	i	i	.	.	.
O=C(/C=C/c1cccnc1)c1ccc(F)c(F)c1	i	21*	i	i	i	27%*	46%*	i
Cc1ccc(/C=C/C(=O)NC2CCCCCCC2)o1	i	8.8*	i	i	i	22%*	i	i
Nc1nc(Nc2ccccc2)sc1C(=O)c1ccccc1	i	13*	i	i	i	23%*	38%*	i
